How the values were obtained:
Adenosine receptor A1 [1] = biological target: T1, Adenosine receptor A1 (Homo sapiens, UniProt P30542); experiment: Displacement of […] from human adenosine A1 receptor expressed in CHO cells by scintillation counting in presence of 10 uM allosteric modulator PD-81723; assay type: cell-based
T1 sequence (P30542 whole entry): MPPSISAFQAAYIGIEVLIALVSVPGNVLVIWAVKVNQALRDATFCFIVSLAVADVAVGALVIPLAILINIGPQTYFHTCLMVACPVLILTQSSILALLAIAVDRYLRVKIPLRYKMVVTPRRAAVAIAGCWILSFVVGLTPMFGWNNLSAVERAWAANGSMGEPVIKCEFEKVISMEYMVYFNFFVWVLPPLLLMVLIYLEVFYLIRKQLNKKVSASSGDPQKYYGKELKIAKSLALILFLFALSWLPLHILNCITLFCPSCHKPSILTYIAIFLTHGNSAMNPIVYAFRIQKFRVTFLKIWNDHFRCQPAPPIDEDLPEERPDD
Outline: (§1)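 Equilibrium competition in 50 mM Tris HCl pH 7.4 with 0.8 IU/mL adenosine deaminase and 1.6 nM [3H]DPCPX. Increasing ligand concentrations ± 10 μM PD81,723. CHO-hA1 membranes (10 μg protein) incubated 1 h at 25 °C. GF/B filtration, scintillation counting. Nonspecific binding defined with 10 μM CPA. High- and low-affinity Ki taken from biphasic curves.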

Adenosine receptor A1 [2] = biological target: T1, Adenosine receptor A1; experiment: Displacement of […] from human adenosine A1 receptor expressed in CHO cells by scintillation counting; assay type: cell-based; outline: as §1
[3] = biological target: T2, Adenosine receptor A1 (Homo sapiens) (UniProt P30542); experiment: Displacement of […] from human adenosine A1 receptor expressed in CHO cells by scintillation counting relative to control; assay type: cell-based; set-up: concentration or dose not given beside the values; outline: as §1
T2 sequence (whole entry): T1 sequence (P30542 whole entry)

Adenosine receptor A1 [4] = biological target: T1, Adenosine receptor A1; experiment: Enhancement of [3H]CCPA binding to human adenosine A1 receptor expressed in CHO cells by scintillation counting
[5] = biological target: T2, Adenosine receptor A1 (Homo sapiens); experiment: Displacement of [3H]CCPA from human adenosine A1 receptor expressed in CHO cells by scintillation counting relative to control; assay type: cell-based
Outline: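 Filtration and scintillation counting. Nonspecific binding defined with 10 μM CPA. pKi and maximal displacement given as percent of specific binding. pKi compared by one-way ANOVA with Bonferroni test.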

[6] = biological target: T2, Adenosine receptor A1 (Homo sapiens); experiment: Agonist activity at human adenosine A1 receptor expressed in CHO cells assessed as stimulation of ERK1/2 phosphorylation in presence of 10 uM allosteric modulator PD-81723 relative to control; assay type: functional, cell-based
Outline: (§2)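 Intact CHO-hA1 cells seeded at 40 000/well. After 6 h, washed and serum-starved in DMEM for 14 h. Pretreated 30 min with 0.8 IU/mL adenosine deaminase, then stimulated 5 min with compound ± 10 μM PD81,723. Lysed; phospho-ERK1/2 read by AlphaScreen SureFire after ≥3 h dark incubation at room temperature. Emax given as percent of the reference agonist. Mean ± SEM of ≥3 experiments. Fold shift in pEC50 versus control.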

Adenosine receptor A1 [7] = biological target: T1, Adenosine receptor A1; experiment: Agonist activity at human adenosine A1 receptor expressed in CHO cells assessed as [35S]GTPgammaS binding by scintillation counting in presence of 10 uM allosteric modulator PD-81723; assay type: functional, cell-based
Outline: (§3)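 CHO-hA1 membranes (5 μg protein) preincubated 30 min at 25 °C in 50 mM Tris, 100 mM NaCl, 10 mM MgCl, pH 7.4 with 3 μM GDP and a concentration range of agonist, with or without 10 μM PD81,723. 0.3 nM (final) [35S]GTPγS then added for 45 min at 25 °C. Filtration, washing, scintillation counting. Emax given as percent of maximal stimulation by the reference agonist. Control and PD81,723 pEC50 compared to give fold shift.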

Adenosine receptor A1 [8] = biological target: T1, Adenosine receptor A1; experiment: Agonist activity at human adenosine A1 receptor expressed in CHO cells assessed as stimulation of ERK1/2 phosphorylation; assay type: functional, cell-based; outline: as §2
[9] = biological target: T2, Adenosine receptor A1 (Homo sapiens); experiment: Selectivity ratio of EC50 for human adenosine A1 receptor to EC50 for human adenosine A1 receptor in presence of 10 uM allosteric modulator PD-81723; outline: as §3
Adenosine receptor A1 [10] = biological target: T1, Adenosine receptor A1; experiment: Agonist activity at human adenosine A1 receptor expressed in CHO cells assessed as [35S]GTPgammaS binding by scintillation counting; assay type: functional, cell-based; outline: as §3
[11] = biological target: T2, Adenosine receptor A1 (Homo sapiens); experiment: Selectivity ratio of EC50 for human adenosine A1 receptor-mediated ERK1/2 phosphorylation to EC50 for human adenosine A1 receptor-mediated ERK1/2 phosphorylation in presence of 10 uM allosteric modulator PD-81723 assessed as; outline: as §2
[12] = biological target: T2, Adenosine receptor A1 (Homo sapiens); experiment: Agonist activity at human adenosine A1 receptor expressed in CHO cells assessed as [35S]GTPgammaS binding by scintillation counting in presence of 10 uM allosteric modulator PD-81723 relative to control; assay type: functional, cell-based; outline: as §3
[13] = biological target: T2, Adenosine receptor A1 (Homo sapiens); experiment: Agonist activity at human adenosine A1 receptor expressed in CHO cells assessed as [35S]GTPgammaS binding by scintillation counting relative to control; assay type: functional, cell-based; outline: as §3
Adenosine receptor A1 [14] = biological target: T1, Adenosine receptor A1; experiment: Agonist activity at human adenosine A1 receptor expressed in CHO cells assessed as stimulation of ERK1/2 phosphorylation in presence of 10 uM allosteric modulator PD-81723; assay type: functional, cell-based; outline: as §2
[15] = biological target: T2, Adenosine receptor A1 (Homo sapiens); experiment: Agonist activity at human adenosine A1 receptor expressed in CHO cells assessed as stimulation of ERK1/2 phosphorylation relative to control; assay type: functional, cell-based; outline: as §2
Adenosine receptor A1 [16] = biological target: T1, Adenosine receptor A1; experiment: Displacement of […] from human adenosine A1 receptor expressed in CHO cells at high affinity site by scintillation counting; assay type: cell-based; outline: as §1
Adenosine receptor A1 [17] = biological target: T1, Adenosine receptor A1; experiment: Displacement of […] from human adenosine A1 receptor expressed in CHO cells at low affinity site by scintillation counting; assay type: cell-based; outline: as §1

| Structure (SMILES) | Ki (Adenosine receptor A1 [1]; read-out: Ki) [nM] | Ki (Adenosine receptor A1 [2]; read-out: Ki) [nM] | Activity [3] [%] | Ki (Adenosine receptor A1 [1]; read-out: pKi (converted)) [nM] | Ki (Adenosine receptor A1 [2]; read-out: pKi (converted)) [nM] | Emax [5] [%] | also measured |
| --- | --- | --- | --- | --- | --- | --- | --- |
| Nc1sc2c(c1C(=O)c1ccc(Cl)c(Cl)c1)CCN(CCCCOc1ccc(Nc3ncnc4c3ncn4[C@@H]3O[C@H](CO)[C@@H](O)[C@H]3O)cc1)C2 | 313 | 618 | 100 |  |  |  |  |
| Nc1sc2c(c1C(=O)c1ccc(Cl)c(Cl)c1)CCN(CCCCCCOc1ccc(Nc3ncnc4c3ncn4[C@@H]3O[C@H](CO)[C@@H](O)[C@H]3O)cc1)C2 | 288 | 419 | 103 | 275 | 479 |  |  |
| Nc1sc2c(c1C(=O)c1ccc(Cl)c(Cl)c1)CCN(CCCCCCCOc1ccc(Nc3ncnc4c3ncn4[C@@H]3O[C@H](CO)[C@@H](O)[C@H]3O)cc1)C2 | 347 | 450 | 91 |  |  |  |  |
| Nc1sc2c(c1C(=O)c1ccc(Cl)c(Cl)c1)CCN(CCCCCCCCCCOc1ccc(Nc3ncnc4c3ncn4[C@@H]3O[C@H](CO)[C@@H](O)[C@H]3O)cc1)C2 | 1360 | 1470 | 55 | 1290 | 1260 |  |  |
| Nc1sc2c(c1C(=O)c1ccc(Cl)c(Cl)c1)CCN(CCCCCOc1ccc([N+](=O)[O-])cc1)C2 |  |  |  |  |  | 185 | EC50 (Adenosine receptor A1 [4]): 5200 nM |
| Nc1sc2c(c1C(=O)c1ccc(Cl)c(Cl)c1)CCN(CCOc1ccc(Nc3ncnc4c3ncn4[C@@H]3O[C@H](CO)[C@@H](O)[C@H]3O)cc1)C2 | 469 | 751 | 100 |  | 741 |  |  |
| Nc1sc2c(c1C(=O)c1ccc(Cl)c(Cl)c1)CCN(CCCOc1ccc([N+](=O)[O-])cc1)C2 |  |  |  |  |  | 204 | EC50 (Adenosine receptor A1 [4]): 3700 nM |
| Nc1sc2c(c1C(=O)c1ccc(Cl)c(Cl)c1)CCN(CCCCCCCCCOc1ccc(Nc3ncnc4c3ncn4[C@@H]3O[C@H](CO)[C@@H](O)[C@H]3O)cc1)C2 | 651 | 679 | 83 |  | 661 | 79 | Emax [6]: 122%; EC50 (Adenosine receptor A1 [7]; read-out: EC50): 181 nM; EC50 (Adenosine receptor A1 [7]; read-out: pEC50 (converted)): 178 nM; EC50 (Adenosine receptor A1 [8]; read-out: EC50): 1070 nM; EC50 (Adenosine receptor A1 [8]; read-out: pEC50 (converted)): 955 nM; Ratio EC50 [9]: 2.2; EC50 (Adenosine receptor A1 [10]; read-out: EC50): 390 nM; Ratio EC50 [11]: 1.3; Emax [12]: 105%; Emax [13]: 110%; EC50 (Adenosine receptor A1 [14]; read-out: EC50): 813 nM; EC50 (Adenosine receptor A1 [14]; read-out: pEC50 (converted)): 692 nM; Emax [15]: 123% |
| Nc1sc2c(c1C(=O)c1ccc(Cl)c(Cl)c1)CCN(CCCCCOc1ccc(Nc3ncnc4c3ncn4[C@@H]3O[C@H](CO)[C@@H](O)[C@H]3O)cc1)C2 | 114 | 219 | 100 | 110 | 214 | 97 | Emax [6]: 131%; EC50 (Adenosine receptor A1 [7]; read-out: EC50): 52 nM; EC50 (Adenosine receptor A1 [8]; read-out: EC50): 156 nM; EC50 (Adenosine receptor A1 [8]; read-out: pEC50 (converted)): 151 nM; Ratio EC50 [9]: 5.2; EC50 (Adenosine receptor A1 [10]; read-out: EC50): 273 nM; EC50 (Adenosine receptor A1 [10]; read-out: pEC50 (converted)): 269 nM; Ratio EC50 [11]: 1.8; Emax [12]: 97%; Emax [13]: 110%; EC50 (Adenosine receptor A1 [14]; read-out: EC50): 89 nM; Emax [15]: 114% |
| Nc1sc2c(c1C(=O)c1ccc(Cl)c(Cl)c1)CCN(CCCCCCCCOc1ccc(Nc3ncnc4c3ncn4[C@@H]3O[C@H](CO)[C@@H](O)[C@H]3O)cc1)C2 | 591 | 836 | 65 | 457 | 776 |  |  |
| Nc1sc2c(c1C(=O)c1ccc(Cl)c(Cl)c1)CCN(CCOc1ccc([N+](=O)[O-])cc1)C2 |  |  |  |  |  | 250 | EC50 (Adenosine receptor A1 [4]): 8500 nM |
| Nc1sc2c(c1C(=O)c1ccc(Cl)c(Cl)c1)CCN(CCCOc1ccc(Nc3ncnc4c3ncn4[C@@H]3O[C@H](CO)[C@@H](O)[C@H]3O)cc1)C2 | 268 | 439 | 100 | 245 | 417 |  |  |
| Cc1sc(N)c(C(=O)c2cccc(C(F)(F)F)c2)c1C |  |  |  |  |  | 140 |  |
| COc1ccc(Nc2ncnc3c2ncn3[C@@H]2O[C@H](CO)[C@@H](O)[C@H]2O)cc1 | 195 | 842 | 100 | 191 | 832 | 100 | Emax [6]: 131%; EC50 (Adenosine receptor A1 [7]; read-out: EC50): 29 nM; EC50 (Adenosine receptor A1 [7]; read-out: pEC50 (converted)): 30.2 nM; Ki (Adenosine receptor A1 [16]; read-out: Ki): 71 nM; Ki (Adenosine receptor A1 [16]; read-out: pKi (converted)): 42.7 nM; EC50 (Adenosine receptor A1 [8]; read-out: EC50): 22 nM; EC50 (Adenosine receptor A1 [8]; read-out: pEC50 (converted)): 20.9 nM; Ratio EC50 [9]: 4.9; EC50 (Adenosine receptor A1 [10]; read-out: EC50): 142 nM; EC50 (Adenosine receptor A1 [10]; read-out: pEC50 (converted)): 123 nM; Ki (Adenosine receptor A1 [17]; read-out: Ki): 1990 nM; Ki (Adenosine receptor A1 [17]; read-out: pKi (converted)): 1860 nM; Ratio EC50 [11]: 4.4; Emax [12]: 91%; Emax [13]: 100%; EC50 (Adenosine receptor A1 [14]; read-out: EC50): 5 nM; Emax [15]: 100% |
